Results on 6 compounds are retold here after ChEMBL document CHEMBL4265907, “Design, synthesis and pharmacological evaluation of N4,N6-disubstituted pyrimidine-4,6-diamine derivatives as potent EGFR inhibitors in non-small cell lung cancer” (Eur J Med Chem, 2018).

For data set [1], the target named is T1, Epidermal growth factor receptor (Homo sapiens, UniProt P00533). As to the kind of experiment: Inhibition of N-terminal GST-tagged wild type human EGFR cytoplasmic domain (669 to 1210 residues) expressed in baculovirus expression system using FAM-labeled peptide as substrate after 10 mins by mobility shift assay.
For data set [2], the target named is Epidermal growth factor receptor (Homo sapiens, UniProt P00533, DEL747/DEL747-750). As to the kind of experiment: Inhibition of N-terminal GST-tagged human EGFR del 747-750 mutant cytoplasmic domain expressed in baculovirus expression system using FAM-labeled peptide as substrate after 10 mins by mobility shift assay.
The target in data set [3] is Fibroblast growth factor receptor 1 (Homo sapiens) (UniProt P11362). Description: Inhibition of N-terminal GST-tagged human FGFR1 cytoplasmic domain (398 to 822 residues) expressed in baculovirus expression system at […] using FAM-labeled peptide as substrate after 10 mins by mobility shift assay relative to control. The gist of the method: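 Caliper mobility-shift kinase assay. Kinase in kinase base buffer was preincubated with compound for 10 min at room temperature. FAM-labelled peptide and ATP at Km were then added, and the reaction ran at 28 °C until quenched with buffer. Screening concentration was 1 µM. Percent inhibition = (max − conversion)/(max − min) × 100, with DMSO as max and a low control as min.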

The test system of data set [4] is NCI-H3255. As to the kind of experiment: Antiproliferative activity against human H3255 cells after 72 hrs by MTT assay. The format is functional, cell-based. As to conditions: NCI-H3255, 72 h. The gist of the method:
(§1)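 Cells seeded at 3000/well in growth medium with 10% FBS and left overnight. Treated in triplicate for 72 h at nine concentrations (0.458 to 30,000 nM), with DMSO-only controls. MTT (5 mg/mL) added for the last 4 h, formazan dissolved in DMSO, absorbance read at 490 nm. IC50 from non-linear sigmoidal dose-response fit.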

Data set [5] relates to NCI-H1975. Description: Antiproliferative activity against human NCI-H1975 cells after 72 hrs by MTT assay. The format is functional, cell-based. To be noted: NCI-H1975, 72 h. The gist of the method: as §1
(In general: Tetrazolium assays rely on reduction of a dye to a coloured formazan, in cell work by metabolically active cells.)

A further data set concerns PC-9. As to the kind of experiment: Antiproliferative activity against human PC9 cells after 72 hrs by MTT assay. To be noted: PC-9, 72 h. It is filed as functional, cell-based. The gist of the method:
as §1

The next data set concerns BEAS-2B. Description: Cytotoxicity against human BEAS2B cells after 72 hrs by MTT assay. It is filed as cell-based. The gist of the method: as §1
Data set [6] relates to NCI-H3255. As to the kind of experiment: Induction of apoptosis in human H3255 cells assessed as early apoptotic cells at 250 nM after 48 hrs by Annexin V-FITC/PI staining based flow cytometry (reference value: 3.22%). The format is functional. Background: Flow cytometry measures light scatter and fluorescence of single cells or particles in a stream.
The target in data set [7] is T1, Epidermal growth factor receptor. Description: Inhibition of EGFR in human H3255 cells assessed as decrease in EGF-induced ERK1/2 phosphorylation by Western blot method. It is filed as cell-based. Summed up: (§2)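 Cell lysates prepared in protein lysis buffer and cleared at 12,000 g for 10 min at 4 °C. 50 μg protein per lane was run on a gel, transferred to PVDF and immunoblotted, with GAPDH as the loading control.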

Data set [8] relates to NCI-H3255. Description: Induction of apoptosis in human H3255 cells assessed as viable cells at 250 nM after 48 hrs by Annexin V-FITC/PI staining based flow cytometry (reference value: 87.9%). The format is functional. To be noted: NCI-H3255, 48 h, read-out: Activity.
In data set [9] the target is T1, Epidermal growth factor receptor. As to the kind of experiment: Inhibition of EGF-induced EGFR autophosphorylation at Y1068 residues in human A431 cells by Western blot method. It is filed as cell-based. The gist of the method:
as §2
(In general: Immunoblotting shows a protein as a band on a membrane.)

Data set [10] has as its system NCI-H3255. As to the kind of experiment: Induction of apoptosis in human H3255 cells assessed as viable cells at 1000 nM after 48 hrs by Annexin V-FITC/PI staining based flow cytometry (reference value: 87.9%). The format is functional. As to conditions: NCI-H3255, 48 h, read-out: Activity.
The test system of data set [11] is A-431. As to the kind of experiment: Induction of apoptosis in human A431 cells assessed as viable cells at 250 nM after 48 hrs by Annexin V-FITC/PI staining based flow cytometry (reference value: 90.3%). The format is functional. As to conditions: A-431, 48 h, read-out: Activity.
Data set [12] relates to A-431. As to the kind of experiment: Induction of apoptosis in human A431 cells assessed as early apoptotic cells at 500 nM after 48 hrs by Annexin V-FITC/PI staining based flow cytometry (reference value: 3.40%). It is filed as functional.
The subject of data set [13] is A-431. As to the kind of experiment: Induction of apoptosis in human A431 cells assessed as necrotic cells at 500 nM after 48 hrs by Annexin V-FITC/PI staining based flow cytometry (reference value: 4.16%). The format is functional.
Data set [14] relates to A-431. As to the kind of experiment: Induction of apoptosis in human A431 cells assessed as viable cells at 1000 nM after 48 hrs by Annexin V-FITC/PI staining based flow cytometry (reference value: 90.3%). The format is functional. To be noted: A-431, 48 h, read-out: Activity.
For data set [15], the system named is HCC827. Description: Induction of apoptosis in human HCC827 cells assessed as viable cells at 500 nM after 48 hrs by Annexin V-FITC/PI staining based flow cytometry (reference value: 94.6%). The format is functional. As to conditions: HCC827, 48 h, read-out: Activity.
In data set [16] the test system is HCC827. Description: Induction of apoptosis in human HCC827 cells assessed as early apoptotic cells at 1000 nM after 48 hrs by Annexin V-FITC/PI staining based flow cytometry (reference value: 2.83%). The format is functional.
Data set [17] relates to HCC827. As to the kind of experiment: Induction of apoptosis in human HCC827 cells assessed as late apoptotic cells at 1000 nM after 48 hrs by Annexin V-FITC/PI staining based flow cytometry (reference value: 1.15%). It is filed as functional.
In data set [18] the test system is NCI-H1975. Description: Induction of apoptosis in human NCI-H1975 cells assessed as late apoptotic cells at 250 nM after 48 hrs by Annexin V-FITC/PI staining based flow cytometry (reference value: 1.91%). The format is functional.
Data set [19] has as its system NCI-H1975. Description: Induction of apoptosis in human NCI-H1975 cells assessed as necrotic cells at 500 nM after 48 hrs by Annexin V-FITC/PI staining based flow cytometry (reference value: 2.31%). It is filed as functional.
The test system of data set [20] is NCI-H1975. Description: Induction of apoptosis in human NCI-H1975 cells assessed as viable cells at 1000 nM after 48 hrs by Annexin V-FITC/PI staining based flow cytometry (reference value: 93.7%). The format is functional. As to conditions: NCI-H1975, 48 h, read-out: Activity.
The subject of data set [21] is NCI-H1975. Description: Induction of apoptosis in human NCI-H1975 cells assessed as early apoptotic cells at 1000 nM after 48 hrs by Annexin V-FITC/PI staining based flow cytometry (reference value: 2.07%). It is filed as functional.
Data set [22] deals with NCI-H1975. Description: Induction of apoptosis in human NCI-H1975 cells assessed as late apoptotic cells after 48 hrs by Annexin V-FITC/PI staining based flow cytometry. It is filed as functional, cell-based.
Data set [23] in a line: Cmax in Sprague-Dawley rat at 30 mg/kg, po by UPLC-MS/MS analysis. The format is ADME, organism-based. Set-up: dose 30 mg/kg, route oral. As to conditions: in vivo. Summed up: (§3)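 Four female and four male Sprague-Dawley rats, 200-220 g, fasted 12 h, then given a single oral dose of 30 mg/kg as a 0.5% CMC-Na suspension. Blood sampled at 0.083, 0.25, 0.5, 1, 2, 4, 8 and 24 h, plasma separated by centrifugation at 4000 r/min for 10 min, and analysed by UPLC–MS/MS. Parameters reported as mean ± SD, n=6.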

Data set [24] is described as follows: AUC (0 to infinity) in Sprague-Dawley rat at 30 mg/kg, po by UPLC-MS/MS analysis. To be noted: in vivo. The format is ADME, organism-based. Set-up: dose 30 mg/kg, route oral, time infinity. The gist of the method:
as §3

Data set [25] has as its system Mus musculus. As to the kind of experiment: In vivo inhibition of EGFR phosphorylation in tumor of BALB/C nude mouse xenografted with human PC9 cells at 15 to 30 mg/kg, ip qd administered for 19 days by immunohistochemical analysis. The format is functional, organism-based.
The subject of data set [26] is Mus musculus. Description: In vivo inhibition of AKT phosphorylation in tumor of BALB/C nude mouse xenografted with human PC9 cells at 15 to 30 mg/kg, ip qd administered for 19 days by immunohistochemical analysis. The format is functional, organism-based.

pIC50: −log10 of the molar value. The source made the active and inactive calls. The calls are words filed in the database; no cut-off is given here.

As a reminder, the pIC50 is the IC50 on a negative log10 scale, so that one unit is a factor of ten. Usually inhibition stands for the drop in the measured response relative to a control, in per cent. For orientation: Cmax means the maximum level reached in the sampled fluid or tissue. As usually defined, the AUC(0-inf) is the area under the concentration-time curve extrapolated to infinity. A lower AUC(0-inf) goes with low exposure.

Sequence of Epidermal growth factor receptor (Homo sapiens, UniProt P00533, DEL747/DEL747-750) (P00533 with tags, fused parts or gaps DEL747/DEL747-750 limits assumed): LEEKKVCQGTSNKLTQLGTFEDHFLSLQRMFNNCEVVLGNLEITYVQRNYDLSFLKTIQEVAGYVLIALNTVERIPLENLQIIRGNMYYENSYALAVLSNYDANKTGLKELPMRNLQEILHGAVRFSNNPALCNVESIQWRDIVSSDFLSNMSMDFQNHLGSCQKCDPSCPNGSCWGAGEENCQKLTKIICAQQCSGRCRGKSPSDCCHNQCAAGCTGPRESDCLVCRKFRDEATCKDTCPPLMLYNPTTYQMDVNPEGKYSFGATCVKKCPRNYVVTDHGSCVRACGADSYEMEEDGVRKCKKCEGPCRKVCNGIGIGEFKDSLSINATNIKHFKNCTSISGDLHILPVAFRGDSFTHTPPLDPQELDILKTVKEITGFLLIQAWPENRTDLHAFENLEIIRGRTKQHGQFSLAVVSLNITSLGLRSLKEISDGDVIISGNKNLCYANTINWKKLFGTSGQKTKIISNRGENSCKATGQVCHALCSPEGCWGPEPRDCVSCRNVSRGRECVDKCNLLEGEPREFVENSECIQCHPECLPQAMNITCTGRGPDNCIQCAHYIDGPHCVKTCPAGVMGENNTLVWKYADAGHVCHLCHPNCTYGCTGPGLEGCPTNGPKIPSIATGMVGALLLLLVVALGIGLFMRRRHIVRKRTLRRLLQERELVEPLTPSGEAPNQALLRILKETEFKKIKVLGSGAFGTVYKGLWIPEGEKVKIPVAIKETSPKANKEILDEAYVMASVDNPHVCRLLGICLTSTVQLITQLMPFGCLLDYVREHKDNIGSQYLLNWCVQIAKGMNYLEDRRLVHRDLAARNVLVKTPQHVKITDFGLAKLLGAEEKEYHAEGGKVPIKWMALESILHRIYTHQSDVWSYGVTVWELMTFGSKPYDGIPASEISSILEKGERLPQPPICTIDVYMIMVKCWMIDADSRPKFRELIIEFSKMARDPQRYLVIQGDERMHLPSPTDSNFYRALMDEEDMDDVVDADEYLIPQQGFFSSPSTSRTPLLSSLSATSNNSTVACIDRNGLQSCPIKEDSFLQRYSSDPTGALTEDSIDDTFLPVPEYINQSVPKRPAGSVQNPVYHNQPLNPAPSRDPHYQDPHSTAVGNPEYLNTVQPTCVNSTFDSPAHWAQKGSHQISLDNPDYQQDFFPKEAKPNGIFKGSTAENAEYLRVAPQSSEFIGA
T1 sequence (P00533 whole entry, the tested form may be a part): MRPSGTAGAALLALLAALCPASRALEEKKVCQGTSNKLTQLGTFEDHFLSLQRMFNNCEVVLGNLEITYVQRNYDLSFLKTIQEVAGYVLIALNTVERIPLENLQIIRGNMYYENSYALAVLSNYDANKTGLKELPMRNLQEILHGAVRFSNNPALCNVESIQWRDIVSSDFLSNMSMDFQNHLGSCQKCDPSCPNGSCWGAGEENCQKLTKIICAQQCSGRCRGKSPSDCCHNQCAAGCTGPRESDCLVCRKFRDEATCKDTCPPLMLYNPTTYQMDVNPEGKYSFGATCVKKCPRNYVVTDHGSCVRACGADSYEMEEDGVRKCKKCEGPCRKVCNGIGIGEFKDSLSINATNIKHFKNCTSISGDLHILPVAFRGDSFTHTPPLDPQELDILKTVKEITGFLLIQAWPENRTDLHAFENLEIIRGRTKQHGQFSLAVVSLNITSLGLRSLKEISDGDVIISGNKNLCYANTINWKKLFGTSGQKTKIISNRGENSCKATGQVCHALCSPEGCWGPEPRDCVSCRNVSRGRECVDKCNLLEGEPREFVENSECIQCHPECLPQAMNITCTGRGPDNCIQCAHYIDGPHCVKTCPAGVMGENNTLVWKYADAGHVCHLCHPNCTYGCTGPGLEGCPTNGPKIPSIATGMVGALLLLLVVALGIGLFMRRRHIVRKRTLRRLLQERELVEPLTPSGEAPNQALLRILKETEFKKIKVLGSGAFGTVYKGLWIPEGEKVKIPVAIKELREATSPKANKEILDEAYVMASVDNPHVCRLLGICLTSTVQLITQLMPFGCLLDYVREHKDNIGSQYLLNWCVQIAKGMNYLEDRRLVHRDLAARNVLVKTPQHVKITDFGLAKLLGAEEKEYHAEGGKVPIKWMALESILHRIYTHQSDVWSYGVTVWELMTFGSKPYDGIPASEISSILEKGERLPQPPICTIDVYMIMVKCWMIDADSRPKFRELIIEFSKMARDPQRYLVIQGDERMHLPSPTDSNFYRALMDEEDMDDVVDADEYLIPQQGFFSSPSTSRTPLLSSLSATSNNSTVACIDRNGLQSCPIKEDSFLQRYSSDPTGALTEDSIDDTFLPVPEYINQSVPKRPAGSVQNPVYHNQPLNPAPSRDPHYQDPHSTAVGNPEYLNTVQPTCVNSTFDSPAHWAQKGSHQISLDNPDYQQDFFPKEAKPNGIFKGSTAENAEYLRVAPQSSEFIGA

As to `CCOC(=O)c1ccc(Nc2cc(NC(=O)CCCC(=O)O)ncn2)cc1`, the pIC50 in [1] is 7.32; in [2], 7.68. For the same compound, the inhibition in data set [3] was -5.3%.

Regarding `COc1ccc(Nc2cc(NC(=O)c3ccccc3)ncn2)cc1`, the pIC50 is 7.09 in data set [1]; 7.59 in data set [2]; 5.05 with NCI-H3255 [4]; 4.94 with NCI-H1975 [5]; 6.18 in the data set with PC-9; 4.73 with BEAS-2B. Besides, the inhibition in data set [3] was found to be 2.8%.

`O=C(O)CCCC(=O)Nc1cc(N2CCOCC2)ncn1`: the pIC50 in data set [1] was 7.28; in data set [2], 7.96; in the data set on NCI-H3255 [4], 5.24; in the data set with NCI-H1975 [5], 5.94; in the data set with PC-9, 6.25; with BEAS-2B, 4.75.

As to `COc1cccc(Nc2cc(Nc3cc(OC)ccc3OC)ncn2)c1`, the pIC50 is 6.07 in the data set on NCI-H3255 [4], 6.05 in the data set on NCI-H1975 [5], 6.35 with PC-9 and 4.67 with BEAS-2B. Moreover, the Activity in the data set on NCI-H3255 [6] was 13.3%; with A-431 [12] it was 15.1%; in the data set on A-431 [13], 5.66%; with HCC827 [16], 19.6%; in the data set with HCC827 [17] it was 14.4%; with NCI-H1975 [18] it was 13.5%. In addition, the Activity was 6.93% in the data set with NCI-H1975 [19], 27.8% in the data set on NCI-H1975 [21] and “Dose-dependent effect” in the data set with NCI-H1975 [22]. For the same compound, the inhibition result in [7] was “Dose-dependent effect”; in data set [9], “Dose-dependent effect”; in data set [3], -9.3%. For the same compound, the viability at 0.25 µM in the data set on NCI-H3255 [8] was found to be 79.2%; in the data set with A-431 [11] it was 79.3%. The viability at 1 µM in the data set with NCI-H3255 [10] stood at 65.4%; in the data set with A-431 [14] it was 65.3%; in the data set with NCI-H1975 [20], 46.4%. In addition, in the data set with HCC827 [15], the viability at 0.5 µM is 61.8%. For the same compound, the Cmax in data set [23] was 1060 ng/mL. Moreover, the AUC(0-inf) in data set [24] was 5820 ng·h/mL. Moreover, the inhibition result in the data set with Mus musculus [25] and in the data set with Mus musculus [26] was “Active” each time.

As for `O=C(O)CCCC(=O)Nc1cc(Nc2cccc(Cl)c2)ncn1`, the pIC50 with NCI-H3255 [4] was < 4.52; in the data set on NCI-H1975 [5], < 4.52; in the data set on PC-9, 5.70; in the data set on BEAS-2B, 4.74. The inhibition in data set [3] was -8.8%.

Take `COc1cccc(Nc2cc(NC(=O)CCCC(=O)O)ncn2)c1`: the values for the negative logarithm of the IC50 (pIC50) in data set [1] and in [2] were 7.43 and 7.92, respectively. Also, the inhibition in data set [3] was -5.5%.
